# In PubChem BioAssay:
# Calls of active or inactive are those of the source.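 Rule for the calls, unless noted: active = Her2 level under about 52% in both replicate screens, with viability over 70% of control (limit read from the data); inconclusive = Her2 under the limit in one screen only, or viability under 70%; inactive = Her2 level above the set limit.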
# How the values were obtained:
# [1] = Her2 expression decrease, cell viability multiplex – SKBR3 breast tumor cells, AlphaScreen, ATP viability, primary screen (AID 461); details: SKBR3 Her2 protein level, 18-24 h, measured here: SKBR3 viability, ATP luminescence, at 10 µM;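 for Her2 level: lower value means less Her2 protein in the cells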;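 for viability: percent of carrier control wells set as 100% viability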
# [2] = target: Receptor tyrosine-protein kinase erbB-2 (Homo sapiens) (UniProt P04626); experiment: as above; details: 18-24 h, at 10 µM, stronger effect = lower value
# Sequence of Receptor tyrosine-protein kinase erbB-2 (Homo sapiens) (P04626 whole entry, looked up): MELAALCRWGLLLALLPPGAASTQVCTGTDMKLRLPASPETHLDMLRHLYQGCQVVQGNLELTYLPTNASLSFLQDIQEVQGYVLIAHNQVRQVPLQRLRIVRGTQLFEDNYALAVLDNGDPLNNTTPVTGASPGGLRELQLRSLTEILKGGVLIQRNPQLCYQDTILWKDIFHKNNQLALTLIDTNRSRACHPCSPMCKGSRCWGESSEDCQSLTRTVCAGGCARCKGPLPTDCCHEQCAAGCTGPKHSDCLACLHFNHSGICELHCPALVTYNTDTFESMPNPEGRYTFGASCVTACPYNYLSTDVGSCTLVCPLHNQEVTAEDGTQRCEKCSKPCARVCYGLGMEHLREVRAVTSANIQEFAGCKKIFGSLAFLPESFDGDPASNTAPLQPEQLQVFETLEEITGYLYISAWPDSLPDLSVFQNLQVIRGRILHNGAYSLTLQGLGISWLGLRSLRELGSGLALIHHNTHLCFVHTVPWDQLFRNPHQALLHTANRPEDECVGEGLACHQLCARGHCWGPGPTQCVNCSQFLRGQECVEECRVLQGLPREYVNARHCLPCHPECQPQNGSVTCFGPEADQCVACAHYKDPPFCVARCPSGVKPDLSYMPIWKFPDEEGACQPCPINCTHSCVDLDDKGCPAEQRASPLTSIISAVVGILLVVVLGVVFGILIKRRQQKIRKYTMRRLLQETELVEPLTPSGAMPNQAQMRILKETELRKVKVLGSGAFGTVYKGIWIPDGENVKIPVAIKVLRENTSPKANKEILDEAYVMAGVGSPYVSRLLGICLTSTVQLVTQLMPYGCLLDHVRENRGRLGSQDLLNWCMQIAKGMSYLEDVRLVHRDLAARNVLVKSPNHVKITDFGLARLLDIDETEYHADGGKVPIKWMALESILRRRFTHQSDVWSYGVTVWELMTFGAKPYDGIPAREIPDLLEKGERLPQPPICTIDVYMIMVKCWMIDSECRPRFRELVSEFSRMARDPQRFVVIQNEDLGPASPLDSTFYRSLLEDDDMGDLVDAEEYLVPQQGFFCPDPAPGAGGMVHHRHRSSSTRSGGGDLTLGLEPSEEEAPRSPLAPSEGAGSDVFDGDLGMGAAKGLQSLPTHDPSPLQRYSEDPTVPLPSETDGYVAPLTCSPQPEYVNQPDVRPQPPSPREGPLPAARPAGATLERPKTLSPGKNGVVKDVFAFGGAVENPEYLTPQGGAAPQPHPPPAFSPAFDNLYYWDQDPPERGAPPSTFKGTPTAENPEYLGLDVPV
# [3] = reduced viability of SK-BR-3 breast cancer cells – cell-based, 24 h, human, pilot screen (AID 572;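 active = viability at or below 10% of carrier control in both of two separate runs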;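 note: compound exposure lasted between 18 and 24 h rather than exactly 24 h; 100% = carrier-treated control wells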); details: SK-BR-3 viability, CellTiter-Glo luminescence, at 10 µM, stronger effect = lower value
# [4] = HUVEC growth inhibition – cell-based, human, primary screen (AID 575;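 active = viability at or below 30% in both replicate assays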;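 note: 100% = median of untreated cell wells with 0.1% DMSO on each plate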); details: HUVEC proliferation, CellTiter-Glo luminescence, 72 h; at 10 µM; stronger effect = lower value
# Method in brief: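 System: primary human umbilical vein endothelial cells; Quantity: 1250 endothelial cells in each well; Buffer or medium: supplemented EBM, 2% fetal bovine serum; Doses: one dose, 10 µM final, 0.1% DMSO; Incubation: 72 h compound incubation; Technique: ATP-based CellTiter-Glo luminescent read; Evaluation: percent of median DMSO-control luminescence; Controls: vehicle and MePR control wells.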
# [5] = H69AR cell proliferation blockers – human, duplicate replicates, primary screen (AID 580;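 active = viability at or under a set limit in both replicates, limit being median viability minus 3 SD, cut at about 48% in these data, passing the limit was not always enough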;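 note: 100% = mean luminescence of untreated wells and 0% = no signal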); details: H69AR lung tumor cells viability, ATP luminescence, 72 h; at 10 µM; stronger effect = lower value
# [6] = MRP1 drug-resistance reversers in H69AR cells – cell-based, doxorubicin co-treatment, pilot screen (AID 601;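 active = viability loss from added drug above about 55%, and viability with drug at most 40%, in both replicates, limit read from the data, passing the limit was not always enough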); details: CellTiter-Glo, 72 h, at 10 µM; for differential viability (reversal): stronger effect = higher value
# [7] = yeast transport mutant growth inhibition pilot in 384-well plates, post-Golgi transport modulator project (AID 636; in the data active = inhibition above about 31%); details: absorbance 615 nm, about 18 h, stronger effect = higher value
# [8] = growth suppression of yeast trafficking mutant, preliminary HTS, modulators of trafficking downstream of Golgi apparatus project, 1536-format plate, OD 615 nm (AID 637; in the data active = inhibition above about 30%); details: yeast transport mutant growth, absorbance 615 nm, 18 h; stronger effect = higher value
# [9] = H69AR cells + 2 uM doxorubicin, measured here: viability with 2 uM doxorubicin, stronger effect = lower value
# [10] = H69AR cells, compound alone cytotoxicity
SMILES,viability [1] [%],Her2 level [2],viability [3],viability [4],viability [5],differential viability (reversal) ([6]; H69AR cells + 2 uM doxorubicin),"viability [6, 9] [%]","viability [6, 10] [%]",inhibition [7],inhibition [8]
CCOC(=O)c1sc2nc3c(cc2c1N)COC(C)(C)C3,97,92% (inactive),97% (inactive),111% (inactive),98.4% (inactive),3.91% (inactive),94.5,98.4,-6.4% (inactive),-3.23% (inactive)
COc1ccc(C(=O)CSc2nc(C)cc(=O)[nH]2)cc1,99.5,87.5% (inactive),99.5% (inactive),99.7% (inactive),101% (inactive),10% (inactive),91.4,101,-3.2% (inactive),2.1% (inactive)
COc1ccc(CNS(=O)(=O)c2ccc3oc(C(=O)O)c(C)c3c2)cc1,103,93% (inactive),103% (inactive),111% (inactive),92.2% (inactive),0.665% (inactive),91.6,92.2,-3.64% (inactive),-2.46% (inactive)
N#CC(C(=O)Nc1ccc(Cl)c(Cl)c1)=C1Nc2ccccc2N1,90.5,72.5% (inactive),90.5% (inactive),36% (inactive),13.5% (active),-10.8% (inactive),24.3,13.5,-0.66% (inactive),-1.61% (inactive)
CCN(CC(=O)NCc1cccs1)C(=O)c1cc(S(=O)(=O)N2CCOCC2)ccc1C,89.5,118% (inactive),89.5% (inactive),98.8% (inactive),87.7% (inactive),-0.58% (inactive),88.3,87.7,-4.03% (inactive),-10% (inactive)
Cc1[nH]c2c(C)cccc2c(=O)c1Br,104,81% (inactive),104% (inactive),114% (inactive),91.9% (inactive),3.28% (inactive),88.7,91.9,-6.93% (inactive),6.07% (inactive)
COc1cccc(C(=O)Nc2ccc(NC(C)=O)cn2)c1,98,76% (inactive),98% (inactive),92.4% (inactive),106% (inactive),12.5% (inactive),93.2,106,-5.27% (inactive),-4.92% (inactive)
C=CCn1c(COc2cccc(C)c2)nnc1SCC(=O)NC(=O)NCc1ccco1,108,95% (inactive),108% (inactive),78.4% (inactive),78.2% (inactive),-3.14% (inactive),81.3,78.2,-5.07% (inactive),-0.48% (inactive)
CCOC(=O)N1CCN(CC(=O)Nc2c(C(=O)OC)[nH]c3cccc(Cl)c23)CC1,102,97.5% (inactive),102% (inactive),91.9% (inactive),86.6% (inactive),-1.14% (inactive),87.8,86.6,-6.08% (inactive),8.5% (inactive)
O=C(NC1CCCCC1)C(c1ccco1)N(Cc1cccnc1)C(=O)C1COc2ccccc2O1 (stereo not given),100,84.5% (inactive),100% (inactive),91.4% (inactive),81.1% (inactive),-7.03% (inactive),88.1,81.1,-2.24% (inactive),2.13% (inactive)
CC1CCC(NC(=O)C2CCN(c3cnccn3)CC2)CC1 (stereo not given),96,95% (inactive),96% (inactive),88.6% (inactive),92.5% (inactive),11.3% (inactive),81.2,92.5,-1.76% (inactive),-2.7% (inactive)
O=C1c2ccccc2C(Nc2ccc3nc(-c4cccnc4)[nH]c3c2)N1Cc1ccco1 (stereo not given),88.5,108% (inactive),88.5% (inactive),87.5% (inactive),91.2% (inactive),10.1% (inactive),81.1,91.2,2.44% (inactive),-4.17% (inactive)
C#CC1(O)CC(C)N(C)C(C)C1 (stereo not given),105,85% (inactive),105% (inactive),85.3% (inactive),91.9% (inactive),13.6% (inactive),78.3,91.9,-4.55% (inactive),-4.6% (inactive)
CNc1ccc(C(O)(C(F)(F)F)C(F)(F)F)cc1C(O)(C(F)(F)F)C(F)(F)F,98,73% (inactive),98% (inactive),76.8% (inactive),80.7% (inactive),-3.27% (inactive),84,80.7,-5.33% (inactive),5.25% (inactive)
Cc1ccc(CNC(=O)C2CC(=O)OC23CCCC3)c(C)c1 (stereo not given),86,100% (inactive),86% (inactive),96.5% (inactive),106% (inactive),12.3% (inactive),94.1,106,-5.89% (inactive),3.17% (inactive)
Cc1ccc(-n2ncc3c(N4CCN(c5ccc(F)cc5)CC4)ncnc32)c(C)c1,87.5,94.5% (inactive),87.5% (inactive),91.8% (inactive),71.4% (inactive),31.8% (inactive),39.6,71.4,0.26% (inactive),-3.55% (inactive)
Cc1nn(-c2ccccc2)c2c1C(O)n1c(nc3ccccc31)S2 (stereo not given),91,77.5% (inactive),91% (inactive),50.9% (inactive),26.2% (active),-8.14% (inactive),34.4,26.2,-6.85% (inactive),-0.79% (inactive)
CCn1c(SCC(=O)Nc2ccccc2F)nc2c(c1=O)SC(C)C2 (stereo not given),116,86.5% (inactive),116% (inactive),96.4% (inactive),95.3% (inactive),11.5% (inactive),83.8,95.3,-6.03% (inactive),2.54% (inactive)
COc1ccc(CCNS(=O)(=O)c2ccc3c(c2)CCN3C(=O)CCC(=O)O)cc1OC,104,89% (inactive),104% (inactive),88.6% (inactive),94.1% (inactive),4.3% (inactive),89.8,94.1,-2.37% (inactive),-4.91% (inactive)
Cc1ccccc1Cn1ccc(NC(=O)c2cnn3c(C(F)(F)F)cc(-c4ccco4)nc23)n1,76.5,81% (inactive),76.5% (inactive),62.3% (inactive),60.4% (inactive),25.2% (inactive),35.3,60.4,-4.13% (inactive),5.9% (inactive)
O=C(CCn1c(=O)oc2ccccc21)NCCN1CCc2ccccc2C1,77,79% (inactive),77% (inactive),95.2% (inactive),94.4% (inactive),16% (inactive),78.4,94.4,-2.24% (inactive),3.02% (inactive)
Cc1ccc(S(=O)(=O)N2CCCC(c3nnc4n3-c3ccccc3SC4)C2)cc1 (stereo not given),78,71.5% (inactive),78% (inactive),87.2% (inactive),76.5% (inactive),4.54% (inactive),72,76.5,-8.67% (inactive),4.92% (inactive)
O=C(OCc1cccs1)c1ccccc1NS(=O)(=O)c1ccc2c(c1)OCCO2,91.5,94% (inactive),91.5% (inactive),121% (inactive),102% (inactive),15.6% (inactive),86.7,102,-3.95% (inactive),5.74% (inactive)
Cn1c(=O)cc(OCC(=O)NCCCN2CCN(Cc3ccccc3)CC2)c2ccccc21,90.5,104% (inactive),90.5% (inactive),81.3% (inactive),103% (inactive),17.9% (inactive),84.8,103,-0.93% (inactive),-7.87% (inactive)
COc1ccccc1C(=O)N1CCN(CCc2ccccc2)CC1,102,124% (inactive),102% (inactive),88.2% (inactive),103% (inactive),3.95% (inactive),99.2,103,0% (inactive),-4.17% (inactive)
COc1ccc(-n2cnnc2SCCC#N)cc1,106,96.5% (inactive),106% (inactive),88.3% (inactive),106% (inactive),16.2% (inactive),89.5,106,-3.33% (inactive),3.71% (inactive)
CCC(=O)N1CCc2cc(S(=O)(=O)CCC(=O)Nc3nc(C)cs3)ccc21,106,85% (inactive),106% (inactive),90.5% (inactive),74.4% (inactive),7.69% (inactive),66.8,74.4,-4.8% (inactive),-5.9% (inactive)
CC(C)(C)c1cc(NS(=O)(=O)c2ccc3c(c2)OCCO3)on1,131,88% (inactive),131% (inactive),98.1% (inactive),89.6% (inactive),-3.41% (inactive),93,89.6,-1.3% (inactive),5.24% (inactive)
COc1ccc(Cc2nnc3n2N=C(c2cc4ccccc4o2)CS3)cc1OC,77,79.5% (inactive),77% (inactive),64.4% (inactive),35% (active),-20% (inactive),55,35,-7.03% (inactive),-0.67% (inactive)
